In data set [1] the test system is MCF7. The data set is described as follows: Antiproliferative activity against human MCF7 cells assessed as inhibition of cell growth incubated for 72 hrs by Hoechst 33342/propidium iodide staining based fluorescence analysis. It counts as functional. The settings on record: MCF7, 72 h.
The test system of the next data set is SK-BR-3. The data set is described as follows: Antiproliferative activity against human SK-BR-3 cells assessed as inhibition of cell growth incubated for 72 hrs by Hoechst 33342/propidium iodide staining based fluorescence analysis. It counts as functional. The settings on record: SK-BR-3, 72 h.
In the next data set the test system is MDA-MB-231. Description: Antiproliferative activity against human MDA-MB-231 cells assessed as inhibition of cell growth incubated for 72 hrs by Hoechst 33342/propidium iodide staining based fluorescence analysis. It counts as functional. The settings on record: MDA-MB-231, 72 h.
Data set [2] deals with MCF-10A. Description: (§1) Cytotoxicity against human MCF-10A cells assessed as inhibition of cell growth incubated for 72 hrs by Hoechst 33342/propidium iodide staining based fluorescence analysis. It counts as toxicity. The settings on record: mcf-10a.
The nature of data set [3]: Antiproliferative activity against human BNC3 cells assessed as inhibition of cell growth incubated for 72 hrs by CCK-8 assay. It counts as functional, cell-based. The settings on record: BNC3, 72 h. A digest of the protocol:
(§2)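 Primary patient-derived glioblastoma lines were grown in RPMI 1640 with 10% FBS. Cells were seeded at 3,000 per well and dosed 24 h later at 10, 50, 100, 200 and 300 μM for 24 or 72 h, with BiCNU as control. CCK-8 was added and OD450 read after 2 h at 37 °C. Data are % cell survival, from 3 independent replicates.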

Data set [4] is described as follows: Antiproliferative activity against human BNC6 cells assessed as inhibition of cell growth incubated for 72 hrs by CCK-8 assay. It counts as functional, cell-based. The settings on record: BNC6, 72 h. A digest of the protocol:
as §2

The test system of another data set is BNC3. Description: Antiproliferative activity against human BNC3 cells assessed as suppression of cell growth incubated for 24 to 72 hrs by CCK-8 assay. It counts as functional, cell-based. The settings on record: dose 10-300 µM, time 24-72 hrs. A digest of the protocol: as §2
The subject of another data set is BNC6. The data set is described as follows: Antiproliferative activity against human BNC6 cells assessed as suppression of cell growth incubated for 24 to 72 hrs by CCK-8 assay. It counts as functional, cell-based. The settings on record: dose 10-300 µM, time 24-72 hrs. A digest of the protocol: as §2
Data set [5] is described as follows: Antiproliferative activity against human WSU-HN30 cells assessed as inhibition of cell growth incubated for 72 hrs by CCK-8 assay. It counts as functional, cell-based. The settings on record: WSU-HN30, 72 h. A digest of the protocol:
(§3)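 Radiotherapy-resistant HNSCC lines were used: HN30 from pharynx SCC and HN31 from a lymph-node metastasis of the same patient. Cells in RPMI 1640 with 10% FBS were seeded at 3,000 per well and treated 24 h later with 10–300 μM (5 levels) for 24 or 72 h, with cisplatin as control. CCK-8 was read at OD450 after 2 h. Data are % survival, n = 3 independent experiments.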

The nature of data set [6]: Antiproliferative activity against human WSU-HN31 cells assessed as inhibition of cell growth incubated for 72 hrs by CCK-8 assay. It counts as functional, cell-based. The settings on record: WSU-HN31, 72 h. A digest of the protocol: as §3
In another data set the test system is WSU-HN30. Description: Antiproliferative activity against human WSU-HN30 cells assessed as suppression of cell growth incubated for 24 to 72 hrs by CCK-8 assay. It counts as functional, cell-based. The settings on record: dose 10-300 µM, time 24-72 hrs. A digest of the protocol: as §3
In the next data set the test system is WSU-HN31. The data set is described as follows: Antiproliferative activity against human WSU-HN31 cells assessed as suppression of cell growth incubated for 24 to 72 hrs by CCK-8 assay. It counts as functional, cell-based. The settings on record: dose 10-300 µM, time 24-72 hrs. In short, it runs like this:
as §3

Data set [7] can be described thus: as §1. It counts as toxicity. The settings on record: human, MCF-10A cells.
The nature of data set [8]: (§4) Cytotoxicity against human MCF-10A cells assessed as inhibition of cell growth incubated for 24 hrs by Hoechst 33342/propidium iodide staining based fluorescence analysis. It counts as toxicity. The settings on record: human, MCF-10A cells.
The test system of data set [9] is MCF7. Description: Antiproliferative activity against human MCF7 cells assessed as inhibition of cell growth incubated for 24 hrs by Hoechst 33342/propidium iodide staining based fluorescence analysis. It counts as functional. The settings on record: MCF7, 24 h.
Data set [10] deals with MCF-10A. The description is as §4. It counts as toxicity. The settings on record: mcf-10a.

SMILES strings stand for the structures.

Consider `C=C(C[C@H](NC(=O)OC(C)(C)C)C(=O)OC(C)(C)C)C(=O)Nc1ccc(F)cc1`, for which the half-inhibitory concentration (IC50) is > 1000 µM in the data set on MCF7 [1], < 1000 µM with SK-BR-3, < 1000 µM in the data set with MDA-MB-231 and < 1000 µM with MCF-10A [2].

On to `O=NN(CCCl)C(=O)NCCCl` [CARMUSTINE], for which the IC50 in data set [3] was determined as 157 µM; in [4] it was 160 µM.

In the case of `C=C(C[C@H](N)C(=O)O)C(=O)Nc1ccccc1`, the Activity result with BNC3, in the data set with BNC6, in the data set on WSU-HN30 and in the data set on WSU-HN31 was “Dose-Dependent Effect” each time. In addition, the IC50 in data set [3] was 218 µM; in data set [4], 210 µM; in data set [5], 92.9 µM; in [6], 199 µM; in the data set with MCF7 [9] it was > 1000 µM. Moreover, the half-maximal inhibitory concentration (IC50) at 72 h in data set [7] is > 1000 µM. Moreover, in data set [8], the IC50 at 24 h was > 1000 µM.

For `C=C(C[C@H](N)C(=O)O)C(N)=O`, the 50% inhibitory concentration (IC50) at 72 h in [7] is > 1000 µM. Moreover, the IC50 at 24 h in data set [8] was > 1000 µM.

On to `C=C(C[C@H](N)C(=O)O)C(=O)Nc1ccc(Cl)cc1`, for which, in data set [7], the IC50 at 72 h was > 1000 µM. In addition, in data set [8], the concentration for half-maximal inhibition (IC50) at 24 h was > 1000 µM.

As for `C=C(C[C@H](N)C(=O)O)C(=O)Nc1ccc(F)cc1`, the Activity entry in the data set on BNC3, in the data set with BNC6, with WSU-HN30 and in the data set on WSU-HN31 was “Dose-Dependent Effect” throughout. Besides, the half-inhibitory concentration (IC50) in data set [3] is 182 µM; in data set [4] it was 194 µM; in data set [5], 220 µM; in data set [6], 202 µM. The IC50 at 72 h in data set [7] is > 1000 µM. Besides, in [8], the concentration for half-maximal inhibition (IC50) at 24 h is > 1000 µM.

For `C=C(C[C@H](N)C(=O)O)C(=O)N1CCCCC1`, the Activity entry with BNC3, with BNC6, in the data set on WSU-HN30 and in the data set on WSU-HN31 was “Dose-Dependent Effect” throughout. Further, the 50% inhibitory concentration (IC50) in data set [3] turned out to be 158 µM; in data set [4], 199 µM; in data set [5], 97 µM; in data set [6] it was 207 µM. Besides, the IC50 at 72 h in data set [7] is > 1000 µM. Moreover, the half-maximal inhibitory concentration (IC50) at 24 h in [8] is > 1000 µM.

Consider `CC/C(=C(\c1ccccc1)c1ccc(OCCN(C)C)cc1)c1ccccc1` [TAMOXIFEN], for which the 50% inhibitory concentration (IC50) was < 1000 µM in the data set with MCF7 [1]; < 1000 µM in the data set with SK-BR-3; < 1000 µM with MDA-MB-231; > 1000 µM with MCF-10A [2]; > 1000 µM in the data set on MCF-10A [10].

As for `C=C(C[C@H](N)C(=O)O)C(=O)NCc1ccc([N+](=O)[O-])cc1`, the Activity result with BNC3, in the data set with BNC6, in the data set on WSU-HN30 and in the data set on WSU-HN31 was “Dose-Dependent Effect” throughout. In addition, the 50% inhibitory concentration (IC50) in [3] came to 156 µM; in data set [4], 180 µM; in data set [5] it was 91.8 µM; in [6], 194 µM. Moreover, in data set [7], the half-maximal inhibitory concentration (IC50) at 72 h was > 1000 µM. Also, the 50% inhibitory concentration (IC50) at 24 h in [8] was > 1000 µM.

On to `C=C(C[C@H](NC(=O)OC(C)(C)C)C(=O)OC(C)(C)C)C(=O)Nc1ccc(Cl)cc1`, for which the half-maximal inhibitory concentration (IC50) with MCF7 [1], with SK-BR-3 and in the data set with MDA-MB-231 was > 1000 µM throughout. The IC50 at 72 h in data set [7] was > 1000 µM.

On to `C=C(C[C@H](NC(=O)OC(C)(C)C)C(=O)OCC)C(=O)Nc1ccc(F)cc1`, for which the figures for the IC50 with MCF7 [1], in the data set with SK-BR-3 and in the data set on MDA-MB-231 were > 1000 µM, < 1000 µM and > 1000 µM, respectively. Also, in [7], the IC50 at 72 h is > 1000 µM.

As to `C=C(C[C@H](N)C(=O)O)C(=O)NCc1ccccc1`, the Activity entry in the data set with BNC3, in the data set on BNC6, with WSU-HN30 and with WSU-HN31 was “Dose-Dependent Effect” each time. Also, the half-inhibitory concentration (IC50) in data set [3] is 171 µM; in data set [4] it was 188 µM; in data set [5] it was 119 µM; in data set [6], 199 µM; in the data set on MCF7 [9] it was > 1000 µM. For the same compound, in data set [7], the half-maximal inhibitory concentration (IC50) at 72 h is > 1000 µM. In addition, the half-inhibitory concentration (IC50) at 24 h in [8] was > 1000 µM.

Turning to `O=C(c1cc(Cc2n[nH]c(=O)c3ccccc23)ccc1F)N1CCN(C(=O)C2CC2)CC1` [OLAPARIB], the half-maximal inhibitory concentration (IC50) was < 1000 µM with MCF7 [1]; < 1000 µM with SK-BR-3; < 1000 µM in the data set with MDA-MB-231; > 1000 µM with MCF-10A [10]; > 1000 µM with MCF7 [9]. Moreover, the 50% inhibitory concentration (IC50) at 72 h in data set [7] was > 1000 µM.

For `C=C(C[C@H](N)C(=O)O)C(=O)NC1CC1`, the Activity result in the data set with BNC3, in the data set on BNC6, in the data set with WSU-HN30 and with WSU-HN31 was “Dose-Dependent Effect” each time. The IC50 in data set [3] was 171 µM; in data set [4], 187 µM; in [5], 105 µM; in data set [6], 196 µM. For the same compound, in data set [7], the IC50 at 72 h was > 1000 µM. The concentration for half-maximal inhibition (IC50) at 24 h in data set [8] was > 1000 µM.

Take `C=C1C[C@@H](C(=O)OC(C)(C)C)N(C(=O)OC(C)(C)C)C1=O`: the half-maximal inhibitory concentration (IC50) was > 1000 µM in the data set with MCF7 [1], > 1000 µM in the data set on SK-BR-3 and < 1000 µM in the data set on MDA-MB-231. The IC50 at 72 h in data set [7] is > 1000 µM.

`C=C(C[C@H](NC(=O)OC(C)(C)C)C(=O)OC(C)(C)C)C(=O)N1CCCCC1`: the half-maximal inhibitory concentration (IC50) in the data set with MCF7 [1], with SK-BR-3 and with MDA-MB-231 was < 1000 µM each time. In data set [7], the IC50 at 72 h was > 1000 µM.
